In brackets after ≈: the same amount, converted by molar mass.
Assays:
[1] = system: Streptococcus pneumoniae; test: Compound was tested for inhibition of the […] organism Streptococcus pneumoniae SV-1; format: functional
In short: (§1)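 MICs read in standard microdilution (microtitration) format against a panel of 10 bacterial organisms; values in µg/mL.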

[2] = system: Enterococcus faecalis; test: Compound was tested for inhibition of the […] organism Streptococcus faecalis MGH-2; format: functional; in short: as §1
[3] = system: Mus musculus; test: Compound was evaluated for protective dose against the […] UC-76 lethal infection following sc administration in mouse; format: functional; settings: read-out: PD50
In short: (§2)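 Acute lethal systemic infection in female Charles River CD-1 mice (18–22 g), challenged intraperitoneally with an estimated 100 median lethal dose in 5% hog gastric mucin. Single doses in a twofold rising series were given with the challenge, sc as aqueous solution or po by gavage in 5% gum acacia. PD50 (mg/kg) was estimated by log probit from survival of eight mice per dose.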

[4] = system: Escherichia coli; test: Compound was tested for inhibition of the gram-negative organism Escherichia coli H560; format: functional; in short: as §1
[5] = system: Providencia rettgeri; test: Compound was tested for inhibition of the gram-negative organism Providencia rettgeri H1771; format: functional; in short: as §1
[6] = system: Enterobacter cloacae; test: Compound was tested for inhibition of the gram-negative organism […] HA 2646; format: functional
[7] = system: Mus musculus; test: Compound was evaluated for protective dose against the […] UC-76 lethal infection following po administration in mouse; format: functional; settings: read-out: PD50; in short: as §2
[8] = system: Pseudomonas aeruginosa; test: Compound was tested for inhibition of the gram-negative organism Pseudomonas aeruginosa UI-18; format: functional; in short: as §1
[9] = target: DNA gyrase (Escherichia coli) (UniProt P0AES6+P0AES4); test: Inhibition of DNA gyrase of Escherichia coli H560 cells
In short: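 DNA gyrase purified from Escherichia coli H560 cells. Cleavage assay: drug-gyrase-DNA complex denatured, converting closed circular DNA to linear DNA. Linear DNA resolved by gel electrophoresis and stained with ethidium bromide. Value is the minimum drug concentration (µg/mL) giving linear DNA at an intensity relative to oxolinic acid at 10 µg/mL. Aqueous drug stocks made up in 0.1 N NaOH or KOH.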

[10] = system: Streptococcus pyogenes; test: Compound was tested for inhibition of the […] organism Streptococcus pyogenes C203.; format: functional; in short: as §1
[11] = system: Klebsiella pneumoniae; test: Compound was tested for inhibition of the gram-negative organism Klebsiella pneumoniae MGH-2; format: functional; in short: as §1
[12] = system: Mus musculus; test: Compound was evaluated for protective dose against the Escherichia coli vogel lethal infection following peroral administration in mouse; format: functional; settings: po, read-out: PD50; in short: as §2
[13] = system: Staphylococcus aureus; test: Compound was tested for inhibition of the […] organism […] H228.; format: functional; in short: as §1
[14] = system: Mus musculus; test: Compound was evaluated for protective dose against the Escherichia coli vogel lethal infection following sc administration in mouse; format: functional; settings: read-out: PD50; in short: as §2
[15] = system: Staphylococcus aureus; test: Compound was tested for inhibition of the […] organism […] UC-76.; format: functional; in short: as §1
[16] = system: Escherichia coli; test: Compound was tested for inhibition of the gram-negative organism Escherichia coli vogel; format: functional; in short: as §1
[17] = system: Mus musculus; test: Compound was evaluated for protective dose against Streptococcus pneumoniae SV-1 lethal infection following sc administration; format: functional; settings: read-out: PD50
In short: (§3)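 Female Charles River CD-1 mice (18–22 g) were challenged intraperitoneally with an estimated 100 median lethal dose in tryptic soy broth. Single doses, in a twofold rising series, were given at the same time as challenge: subcutaneously as aqueous solution, or orally by gavage in 5% gum acacia. Survival in groups of eight mice per dose gave PD50 (mg/kg) by log probit.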

[18] = system: Mus musculus; test: Compound was evaluated for protective dose against the Streptococcus pneumoniae SV-1 lethal infection following po administration; format: functional; settings: read-out: PD50; in short: as §3

CCNCC1CCN(c2cc3c(cc2F)c(=O)c(C(=O)O)cn3CC)C1 (stereo unspecified)
MIC [1]: 0.2 µg/mL (≈ 0.553 µM) | MIC [2]: 0.2 µg/mL (≈ 0.553 µM) | ED50 [3]: 3 mg/kg | MIC [4]: 0.1 µg/mL (≈ 0.277 µM) | MIC [5]: 1.6 µg/mL (≈ 4.43 µM) | MIC [6]: 0.2 µg/mL (≈ 0.553 µM) | ED50 [7]: 35 mg/kg | MIC [8]: 1.6 µg/mL (≈ 4.43 µM) | Min concentration [9]: 2.5 µg/mL | MIC [10]: 0.1 µg/mL (≈ 0.277 µM) | MIC [11]: 0.4 µg/mL (≈ 1.11 µM) | ED50 [12]: > 100 mg/kg | MIC [13]: 0.2 µg/mL (≈ 0.553 µM) | ED50 [14]: 15 mg/kg | MIC [15]: 0.05 µg/mL (≈ 0.138 µM) | MIC [16]: 0.1 µg/mL (≈ 0.277 µM)

CCn1cc(C(=O)O)c(=O)c2cc(F)c(N3CCC(CNC)C3)c(F)c21 (stereo unspecified)
MIC [1]: 0.1 µg/mL (≈ 0.274 µM) | MIC [2]: 0.1 µg/mL (≈ 0.274 µM) | MIC [4]: 0.2 µg/mL (≈ 0.547 µM) | MIC [5]: 0.8 µg/mL (≈ 2.19 µM) | MIC [6]: 0.4 µg/mL (≈ 1.09 µM) | MIC [8]: 1.6 µg/mL (≈ 4.38 µM) | Min concentration [9]: 0.5 µg/mL | MIC [10]: 0.1 µg/mL (≈ 0.274 µM) | MIC [11]: 0.8 µg/mL (≈ 2.19 µM) | ED50 [17]: 11 mg/kg | ED50 [12]: 6.9 mg/kg | MIC [13]: 0.2 µg/mL (≈ 0.547 µM) | ED50 [14]: 1.9 mg/kg | MIC [15]: 0.1 µg/mL (≈ 0.274 µM) | MIC [16]: 0.4 µg/mL (≈ 1.09 µM) | ED50 [18]: 37 mg/kg

CNn1cc(C(=O)O)c(=O)c2cc(F)c(N3CCN(C)CC3)cc21 [AMIFLOXACIN]
MIC [1]: 12.5 µg/mL (≈ 37.4 µM) | MIC [2]: 3.1 µg/mL (≈ 9.27 µM) | MIC [4]: 0.025 µg/mL (≈ 0.0748 µM) | MIC [5]: 0.2 µg/mL (≈ 0.598 µM) | MIC [8]: 0.8 µg/mL (≈ 2.39 µM) | MIC [10]: 12.5 µg/mL (≈ 37.4 µM) | MIC [11]: 0.2 µg/mL (≈ 0.598 µM) | ED50 [17]: > 25 mg/kg | ED50 [12]: 4.5 mg/kg | MIC [13]: 1.6 µg/mL (≈ 4.79 µM) | ED50 [14]: 1 mg/kg | MIC [15]: 0.4 µg/mL (≈ 1.2 µM) | MIC [16]: 0.1 µg/mL (≈ 0.299 µM) | ED50 [18]: > 100 mg/kg

O=C(O)c1cn(C2CC2)c2cc(N3CCNCC3)c(F)cc2c1=O [CIPROFLOXACIN]
MIC [2]: 0.8 µg/mL (≈ 2.41 µM) | ED50 [3]: 3 mg/kg | MIC [4]: 0.025 µg/mL (≈ 0.0754 µM) | MIC [5]: 0.1 µg/mL (≈ 0.302 µM) | ED50 [7]: 9.5 mg/kg | MIC [8]: 0.4 µg/mL (≈ 1.21 µM) | Min concentration [9]: 0.5 µg/mL | MIC [10]: 0.8 µg/mL (≈ 2.41 µM) | MIC [11]: 0.1 µg/mL (≈ 0.302 µM) | ED50 [17]: 18 mg/kg | ED50 [12]: 1.2 mg/kg | MIC [13]: 3.1 µg/mL (≈ 9.36 µM) | ED50 [14]: 0.25 mg/kg | MIC [15]: 0.2 µg/mL (≈ 0.604 µM) | ED50 [18]: > 100 mg/kg

Source: ChEMBL document CHEMBL1123422, “1-Ethyl-7-[3-[(ethylamino)methyl]-1-pyrrolidinyl]-6,8-difluoro-1,4- dihydro-4-oxo-3-quinoline-carboxylic acid. New quinolone antibacterial with potent gram-positive activity” (1986)
